Consider two compounds from ChEMBL document CHEMBL1268883, “Plasma-mediated release of morphine from synthesized prodrugs” (Bioorg Med Chem Lett, 2010).

Each structure is given as a SMILES string. A value given as a limit tells only on which side of the number the result lay.

Series [1] in a line: Induction of morphine release at 37.5 nmol in presence of HSA assessed as morphine level per mg of protein by UPLC. The note with it: human.
Series [2] can be described thus: Induction of morphine release at 37.5 nmol in presence of butyryl choline esterase assessed as morphine level per mg of protein by UPLC. The note with it: isolated protein.
Series [3] is described as follows: Induction of morphine release at 37.5 nmol in presence of guinea pig plasma assessed as morphine level per ml plasma by UPLC. The format is cell-free, Cavia porcellus. A digest of the protocol:
(§1)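 Rates were taken from the linear 0–15 min time points. The mix held 37.5 nmol PDB initial and 150 µl plasma or enzyme sample (BCE 0.5 U/ml, HSA 25 mg/ml) in 300 µl total at 37 °C. After ANDM deproteinisation, morphine was measured by UPLC. Rates are expressed per ml of plasma or of enzyme sample at its human-plasma level.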

Series [4] concerns Plasma. Kind of series: Induction of morphine release at 37.5 nmol in presence of human plasma assessed as morphine level per ml plasma by UPLC. The format is cell-free. A digest of the protocol: as §1
Series [5] has as its system Plasma. Put plainly: Induction of morphine release at 37.5 nmol in presence of rat plasma assessed as morphine level per ml plasma by UPLC. It is filed as cell-free. A digest of the protocol: as §1
Series [6] deals with Plasma. Kind of series: Induction of morphine release at 37.5 nmol in presence of mouse plasma assessed as morphine level per ml plasma by UPLC. It is filed as cell-free. A digest of the protocol: as §1
Series [7] can be described thus: Induction of morphine release at 37.5 nmol in presence of 25 mg/ml HSA assessed as morphine level after 15 mins by UPLC. The note with it: human, 0.25 h. A digest of the protocol: (§2)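 PDB (37.5 nmol initial) incubated at 37 °C in 300 µl total with 150 µl sample: purified human serum BCE (0.5 U/ml) or HSA (25 mg/ml), both equivalent to 50% of serum levels, or 50% human plasma in PBS. Aliquots taken over time, mixed with 2 vol ice-cold 10% DMSO in acetonitrile, centrifuged. Supernatant run on UPLC. Morphine quantified from morphine standard curve (1.6–1.75 min peak area).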

The nature of series [8]: Induction of morphine release at 37.5 nmol in presence of 25 mg/ml HSA assessed as morphine level after 2 to 6 hrs by UPLC. The note with it: human. An outline of the steps: as §2
Series [9] is described as follows: Induction of morphine release at 37.5 nmol in presence of 0.5 U/ml butyryl choline esterase assessed as morphine level after 15 mins by UPLC. The note with it: isolated protein, 0.25 h. It is filed as physicochemical. A digest of the protocol: as §2
Series [10] in a line: Induction of morphine release at 37.5 nmol in presence of 0.5 U/ml butyryl choline esterase assessed as morphine level after 3 to 6 hrs by UPLC. It is filed as physicochemical. The note with it: isolated protein. A digest of the protocol: as §2
For series [11], the system named is Plasma. Kind of series: Induction of morphine release at 37.5 nmol in presence of 50% human plasma after 15 mins by UPLC. The format is cell-free. The note with it: 0.25 h. A digest of the protocol:
as §2

Series [12] has as its system Plasma. Put plainly: Induction of morphine release at 37.5 nmol in presence of 50% human plasma after 6 hrs by UPLC. The format is cell-free. A digest of the protocol: as §2
Series [13] in a line: Induction of morphine release at 37.5 nmol in presence of 50% mouse plasma assessed as disappearance of compound peak during 5 to 10 mins at 250 uM. It is filed as cell-free. The note with it: read-out: Activity. An outline of the steps:
(§3)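 PDA (250 µM) incubated with 50% plasma in PBS at 37 °C. Aliquots were withdrawn at intervals, quenched with 2 vol ice-cold 10% DMSO/acetonitrile and centrifuged. The supernatant was analysed by UPLC, following the PDA peak (4.3–4.4 min) and the morphine peak. Morphine was calculated from a morphine standard curve.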

A short description of series [14]: Induction of morphine release at 37.5 nmol in presence of 50% human plasma assessed as disappearance of compound peak during 5 to 10 mins at 250 uM. It is filed as cell-free. The note with it: read-out: Activity. A digest of the protocol: as §3
A short description of series [15]: Induction of morphine release at 37.5 nmol in presence of 50% rat plasma assessed as disappearance of compound peak during 5 to 10 mins at 250 uM. The format is cell-free. The note with it: read-out: Activity. A digest of the protocol:
as §3

Series [16] is described as follows: Induction of morphine release at 37.5 nmol in presence of 50% guinea pig plasma assessed as disappearance of compound peak during 5 to 10 mins at 250 uM. It is filed as cell-free, Cavia porcellus. The note with it: read-out: Activity. An outline of the steps: as §3
Series [17] in a line: Stability in PBS solution up to 24 hrs. The format is physicochemical. The note with it: buffer. An outline of the steps:
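PDA incubated in PBS under the plasma-incubation conditions for up to 24 h, then analysed by UPLC.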

For the next series, the system named is SK-N-SH. Kind of series: Induction of morphine release in human SK-N-SH cells assessed as morphine induced inhibition of forskolin-induced cAMP production ny chemiluminescent assay. It is filed as cell-based. An outline of the steps:
(§4)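 PDA (0.8 mM) was preincubated 24 h with PBS or 50% human plasma. SK-N-SH cells were switched to serum-free medium, exposed to the solutions (equivalent to 5 µM prodrug) for 15 min, then given 5 µM forskolin or vehicle for 15 min. Cells were rinsed and lysed, and cAMP was measured by chemiluminescent assay against a cAMP standard curve.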
Background: Cyclic AMP is a second messenger, typically raised through Gs and lowered through Gi signalling.

Series [18] is described as follows: Induction of morphine release in PBS solution assessed as morphine induced inhibition of forskolin-induced cAMP production ny chemiluminescent assay. It is filed as physicochemical. The note with it: buffer. An outline of the steps: as §4

With `CN1CC[C@]23c4c5ccc(OC(=O)c6ccc(OCC(=O)NCCOCCOCCNC(=O)OC(C)(C)C)cc6)c4O[C@H]2[C@@H](O)C=C[C@H]3[C@H]1C5`, the Activity stood at 0.3 nmol/min in [1]; 0.8 nmol/min in [2]; 2.9 nmol/min in [3]; 1.1 nmol/min in the series with Plasma [4]; 4.2 nmol/min with Plasma [5]; 20.9 nmol/min in the series on Plasma [6]. Moreover, the Activity in series [7] is 1%; in series [8] it was 2%; in series [9], 2.5%; in series [10], 4%; with Plasma [11] it was 4%; in the series with Plasma [12] it was 20%.

Turning to `CN1CC[C@]23c4c5ccc(OC(=O)CCC(=O)OC(C)(C)C)c4O[C@H]2[C@@H](O)C=C[C@H]3[C@H]1C5`, the metabolised at 250 µM in [13], in series [14], in series [15] and in [16] was more than 90% in each case. Moreover, the Stability result in series [17] is “Stable”. For the same compound, the results for the Activity result (in the series with SK-N-SH; in series [18]) were “Active” and “Not Active”, respectively.
